Activity calls are given as the source filed them. The calls are words filed in the database; no cut-off is given here.
Experiments:
[1] = target: T1, NAD-dependent protein deacylase sirtuin-6 (Homo sapiens, UniProt Q8N6T7); assay: Binding affinity to SIRT6 (unknown origin) by isothermal titration calorimetry
Mus musculus = assay: Antidiabetic activity in mouse model of type-2 diabetes mellitus assessed as reduction in blood glucose at 7.5 to 30 mg/kg, ip; assay type: functional, organism-based
Outline: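 High-fat-diet-fed mice served as the type 2 diabetes model. Compound was given by intraperitoneal injection, and blood glucose and body weight were followed over time.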

[2] = target: T2, NAD-dependent protein deacetylase sirtuin-3, mitochondrial (Homo sapiens, UniProt Q9NTG7); assay: Inhibition of SIRT3 (unknown origin)
T2 sequence (Q9NTG7 whole entry): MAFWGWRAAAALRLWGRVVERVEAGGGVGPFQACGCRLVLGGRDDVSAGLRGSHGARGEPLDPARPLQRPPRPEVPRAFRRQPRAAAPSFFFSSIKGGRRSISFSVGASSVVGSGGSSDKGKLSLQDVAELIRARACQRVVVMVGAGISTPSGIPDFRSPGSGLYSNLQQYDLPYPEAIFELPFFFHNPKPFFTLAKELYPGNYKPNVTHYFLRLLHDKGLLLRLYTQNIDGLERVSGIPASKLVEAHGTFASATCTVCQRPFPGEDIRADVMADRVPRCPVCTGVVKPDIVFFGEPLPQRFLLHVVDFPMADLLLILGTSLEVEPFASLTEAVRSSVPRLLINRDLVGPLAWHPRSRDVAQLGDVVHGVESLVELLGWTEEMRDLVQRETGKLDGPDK
Outline: (§1)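 Each deacetylase was run in a Fluor de Lys (FDL) fluorogenic deacetylation assay as a selectivity screen, with compound tested at concentrations up to 200 μM. IC50 was estimated from the dose-response.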

Histone deacetylase 2 = Histone deacetylase 2 (Homo sapiens, UniProt Q92769); assay: Inhibition of HDAC2 (unknown origin); outline: as §1
Histone deacetylase 3 = Histone deacetylase 3 (Homo sapiens, UniProt O15379); assay: Inhibition of HDAC3 (unknown origin); outline: as §1
[3] = target: T3, Protein deacetylase HDAC6 (Homo sapiens, UniProt Q9UBN7); assay: Inhibition of HDAC6 (unknown origin); outline: as §1
T3 sequence (Q9UBN7 whole entry): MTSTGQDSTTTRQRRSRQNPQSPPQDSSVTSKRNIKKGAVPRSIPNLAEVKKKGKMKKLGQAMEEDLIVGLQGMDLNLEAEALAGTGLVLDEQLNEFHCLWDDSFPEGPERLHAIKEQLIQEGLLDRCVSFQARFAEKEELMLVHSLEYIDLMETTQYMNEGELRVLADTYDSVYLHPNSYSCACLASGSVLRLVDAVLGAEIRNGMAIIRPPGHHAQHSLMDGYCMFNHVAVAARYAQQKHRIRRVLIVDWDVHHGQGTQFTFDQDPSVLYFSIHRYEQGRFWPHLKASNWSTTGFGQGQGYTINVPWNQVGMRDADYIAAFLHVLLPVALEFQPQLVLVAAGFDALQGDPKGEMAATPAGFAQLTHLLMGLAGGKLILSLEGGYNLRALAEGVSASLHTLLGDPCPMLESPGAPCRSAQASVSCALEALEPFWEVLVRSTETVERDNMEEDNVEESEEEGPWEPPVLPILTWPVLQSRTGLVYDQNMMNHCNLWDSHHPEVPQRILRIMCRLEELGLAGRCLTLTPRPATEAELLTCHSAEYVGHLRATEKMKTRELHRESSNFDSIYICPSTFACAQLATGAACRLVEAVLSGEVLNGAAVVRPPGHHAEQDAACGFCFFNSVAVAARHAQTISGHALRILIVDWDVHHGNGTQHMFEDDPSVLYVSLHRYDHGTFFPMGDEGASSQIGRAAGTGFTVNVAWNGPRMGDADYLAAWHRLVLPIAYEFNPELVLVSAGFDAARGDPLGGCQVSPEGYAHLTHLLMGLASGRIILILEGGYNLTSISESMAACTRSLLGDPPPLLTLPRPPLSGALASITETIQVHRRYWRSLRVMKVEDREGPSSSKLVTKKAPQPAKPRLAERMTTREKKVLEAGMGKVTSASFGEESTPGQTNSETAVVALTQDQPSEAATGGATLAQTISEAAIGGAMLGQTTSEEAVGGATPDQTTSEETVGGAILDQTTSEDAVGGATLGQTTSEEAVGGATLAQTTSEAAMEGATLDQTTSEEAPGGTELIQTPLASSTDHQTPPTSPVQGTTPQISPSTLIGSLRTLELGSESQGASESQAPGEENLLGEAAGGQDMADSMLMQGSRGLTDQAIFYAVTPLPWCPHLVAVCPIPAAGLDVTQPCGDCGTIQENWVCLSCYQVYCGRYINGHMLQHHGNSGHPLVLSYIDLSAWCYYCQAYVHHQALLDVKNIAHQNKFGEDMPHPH

[4] = target: T1, NAD-dependent protein deacylase sirtuin-6; assay: Inhibition of SIRT6 in human BxPC3 cells assessed as increase in H3K9Ac expression measured after 48 hrs by Western blot analysis; assay type: cell-based; details: BXPC-3
Outline: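 BxPC-3 cells were exposed to 0.78, 1.56, 3.13, 6.25, 12.5 and 25 μM compound for 48 h. Histone H3K9ac and H3K18ac levels were then assessed by western blot, with β-actin as the loading control. Acetylation increase is read as cellular SIRT6 deacetylase inhibition.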

T1 sequence (Q8N6T7 whole entry): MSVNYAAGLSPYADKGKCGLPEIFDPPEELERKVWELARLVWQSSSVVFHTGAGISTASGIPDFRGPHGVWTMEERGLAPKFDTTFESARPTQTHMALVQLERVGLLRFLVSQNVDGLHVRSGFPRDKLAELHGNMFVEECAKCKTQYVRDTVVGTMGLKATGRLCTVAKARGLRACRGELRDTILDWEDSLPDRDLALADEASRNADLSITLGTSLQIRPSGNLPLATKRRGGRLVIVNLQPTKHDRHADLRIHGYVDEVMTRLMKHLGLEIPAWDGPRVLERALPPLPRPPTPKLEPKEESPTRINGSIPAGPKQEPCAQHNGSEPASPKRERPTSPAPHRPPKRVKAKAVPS
Histone deacetylase 3, sequence (O15379 whole entry): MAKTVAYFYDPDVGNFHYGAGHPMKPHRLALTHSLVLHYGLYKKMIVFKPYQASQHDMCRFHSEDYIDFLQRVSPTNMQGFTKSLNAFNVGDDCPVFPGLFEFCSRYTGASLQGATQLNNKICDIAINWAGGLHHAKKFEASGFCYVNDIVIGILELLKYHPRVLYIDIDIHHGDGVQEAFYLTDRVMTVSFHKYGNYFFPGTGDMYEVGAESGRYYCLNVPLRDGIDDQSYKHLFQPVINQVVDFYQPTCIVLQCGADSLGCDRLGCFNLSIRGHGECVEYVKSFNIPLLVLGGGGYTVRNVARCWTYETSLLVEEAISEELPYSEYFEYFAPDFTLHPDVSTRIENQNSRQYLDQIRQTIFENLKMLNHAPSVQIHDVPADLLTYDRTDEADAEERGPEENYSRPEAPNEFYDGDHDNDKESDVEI
Histone deacetylase 2, sequence (Q92769 whole entry): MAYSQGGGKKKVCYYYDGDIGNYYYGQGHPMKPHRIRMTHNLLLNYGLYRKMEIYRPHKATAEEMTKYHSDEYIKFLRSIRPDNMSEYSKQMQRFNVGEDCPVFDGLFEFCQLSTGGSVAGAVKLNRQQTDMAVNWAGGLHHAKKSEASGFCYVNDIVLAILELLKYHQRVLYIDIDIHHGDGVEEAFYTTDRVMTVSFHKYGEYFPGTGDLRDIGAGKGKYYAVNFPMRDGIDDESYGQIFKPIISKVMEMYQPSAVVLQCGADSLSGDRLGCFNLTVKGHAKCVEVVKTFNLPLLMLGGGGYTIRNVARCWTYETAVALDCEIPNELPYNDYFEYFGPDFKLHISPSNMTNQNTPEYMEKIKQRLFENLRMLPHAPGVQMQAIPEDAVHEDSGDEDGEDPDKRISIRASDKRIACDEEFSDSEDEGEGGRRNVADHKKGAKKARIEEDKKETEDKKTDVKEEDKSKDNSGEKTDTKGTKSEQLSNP

CN1CCN(c2ccc([N+](=O)[O-])c(N)c2)CC1
Kd [1]: 10 µM | Activity (Mus musculus): Active | IC50 [2]: > 200 µM | IC50 (Histone deacetylase 2): > 200 µM | IC50 (Histone deacetylase 3): > 200 µM | IC50 [3]: > 200 µM | inhibition [4]: Dose-dependent effect
